Assay results from ChEMBL document CHEMBL1765036, “Small-molecule ligands of methyl-lysine binding proteins” (J Med Chem, 2011).

Assays:
[1] = target: T1, Chromobox protein homolog 7 (Homo sapiens, UniProt O95931); assay: Binding affinity to CBX7 by chemiluminescent assay
T1 sequence (O95931 whole entry): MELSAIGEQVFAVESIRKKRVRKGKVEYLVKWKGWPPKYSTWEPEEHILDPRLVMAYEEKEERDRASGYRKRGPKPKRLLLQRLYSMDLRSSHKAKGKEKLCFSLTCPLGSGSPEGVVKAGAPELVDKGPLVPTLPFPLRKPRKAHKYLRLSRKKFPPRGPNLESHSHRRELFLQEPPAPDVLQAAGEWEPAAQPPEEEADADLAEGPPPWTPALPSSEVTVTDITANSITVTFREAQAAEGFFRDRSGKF
Outline: (§1)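 AlphaScreen bead-based chemiluminescent proximity assay measuring antagonism of methylated histone peptide binding to the MBT/methyl-lysine reader domain. The peptide is H3K9Me1, the same one used as FAM-labelled probe (H3 residues 1-15, monomethyl K9) in the FP assay. A separate counterscreen was run for compound interference with the assay signal.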

[2] = target: PHD finger protein 13 (Homo sapiens, UniProt Q86YI8); assay: Binding affinity to PHF13 by chemiluminescent assay; outline: as §1
[3] = target: MBT domain-containing protein 1 (Homo sapiens, UniProt Q05BQ5); assay: Binding affinity to MBTD1 by chemiluminescent assay; outline: as §1
[4] = target: T2, Scm-like with four MBT domains protein 1 (Homo sapiens, UniProt Q9UHJ3); assay: Binding affinity to human SFMBT by chemiluminescent assay; outline: as §1
T2 sequence (Q9UHJ3 whole entry): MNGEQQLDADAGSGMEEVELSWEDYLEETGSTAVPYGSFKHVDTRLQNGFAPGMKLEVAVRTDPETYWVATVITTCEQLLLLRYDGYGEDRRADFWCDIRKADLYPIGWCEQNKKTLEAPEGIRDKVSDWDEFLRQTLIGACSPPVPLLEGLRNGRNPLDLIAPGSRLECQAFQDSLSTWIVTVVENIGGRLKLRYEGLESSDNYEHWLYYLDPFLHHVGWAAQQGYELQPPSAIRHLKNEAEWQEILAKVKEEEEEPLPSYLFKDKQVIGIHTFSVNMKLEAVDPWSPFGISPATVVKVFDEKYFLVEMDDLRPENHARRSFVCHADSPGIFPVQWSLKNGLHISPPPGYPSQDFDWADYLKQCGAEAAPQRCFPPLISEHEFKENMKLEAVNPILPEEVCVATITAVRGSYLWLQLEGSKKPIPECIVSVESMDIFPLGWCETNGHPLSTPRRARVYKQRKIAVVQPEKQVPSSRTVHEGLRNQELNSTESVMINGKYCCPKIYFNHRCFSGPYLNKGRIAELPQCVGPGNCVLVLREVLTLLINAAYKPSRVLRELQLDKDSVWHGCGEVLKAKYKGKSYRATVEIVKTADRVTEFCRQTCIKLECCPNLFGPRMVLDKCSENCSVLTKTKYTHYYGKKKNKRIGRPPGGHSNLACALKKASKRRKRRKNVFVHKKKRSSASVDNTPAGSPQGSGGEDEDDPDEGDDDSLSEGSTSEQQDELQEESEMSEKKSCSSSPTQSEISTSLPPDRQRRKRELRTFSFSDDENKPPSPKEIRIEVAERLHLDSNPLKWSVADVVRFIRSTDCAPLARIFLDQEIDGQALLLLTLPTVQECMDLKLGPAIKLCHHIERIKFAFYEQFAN

[5] = target: T3, Lethal(3)malignant brain tumor-like protein 4 (Homo sapiens, UniProt Q8NA19); assay: Binding affinity to L3MBTL4 by chemiluminescent assay; outline: as §1
T3 sequence (Q8NA19 whole entry): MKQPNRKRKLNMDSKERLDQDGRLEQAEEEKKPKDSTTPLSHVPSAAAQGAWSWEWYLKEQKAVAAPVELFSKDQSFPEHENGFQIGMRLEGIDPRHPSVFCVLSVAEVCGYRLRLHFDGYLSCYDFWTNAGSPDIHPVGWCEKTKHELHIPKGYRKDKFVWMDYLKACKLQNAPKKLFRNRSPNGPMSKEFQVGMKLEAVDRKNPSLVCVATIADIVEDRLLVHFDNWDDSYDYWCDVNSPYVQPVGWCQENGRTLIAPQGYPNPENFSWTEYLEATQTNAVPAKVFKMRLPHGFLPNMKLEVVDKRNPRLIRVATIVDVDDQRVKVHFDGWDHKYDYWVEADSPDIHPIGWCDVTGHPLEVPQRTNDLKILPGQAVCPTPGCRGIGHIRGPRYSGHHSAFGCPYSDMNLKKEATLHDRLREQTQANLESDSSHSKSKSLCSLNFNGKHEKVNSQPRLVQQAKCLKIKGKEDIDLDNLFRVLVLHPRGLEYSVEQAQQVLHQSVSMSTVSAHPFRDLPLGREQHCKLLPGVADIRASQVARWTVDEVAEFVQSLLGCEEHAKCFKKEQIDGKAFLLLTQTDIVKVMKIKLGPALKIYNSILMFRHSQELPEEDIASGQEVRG

[6] = target: T4, Lethal(3)malignant brain tumor-like protein 3 (Homo sapiens, UniProt Q96JM7); assay: Binding affinity to L3MBTL3 by chemiluminescent assay; outline: as §1
T4 sequence (Q96JM7 whole entry): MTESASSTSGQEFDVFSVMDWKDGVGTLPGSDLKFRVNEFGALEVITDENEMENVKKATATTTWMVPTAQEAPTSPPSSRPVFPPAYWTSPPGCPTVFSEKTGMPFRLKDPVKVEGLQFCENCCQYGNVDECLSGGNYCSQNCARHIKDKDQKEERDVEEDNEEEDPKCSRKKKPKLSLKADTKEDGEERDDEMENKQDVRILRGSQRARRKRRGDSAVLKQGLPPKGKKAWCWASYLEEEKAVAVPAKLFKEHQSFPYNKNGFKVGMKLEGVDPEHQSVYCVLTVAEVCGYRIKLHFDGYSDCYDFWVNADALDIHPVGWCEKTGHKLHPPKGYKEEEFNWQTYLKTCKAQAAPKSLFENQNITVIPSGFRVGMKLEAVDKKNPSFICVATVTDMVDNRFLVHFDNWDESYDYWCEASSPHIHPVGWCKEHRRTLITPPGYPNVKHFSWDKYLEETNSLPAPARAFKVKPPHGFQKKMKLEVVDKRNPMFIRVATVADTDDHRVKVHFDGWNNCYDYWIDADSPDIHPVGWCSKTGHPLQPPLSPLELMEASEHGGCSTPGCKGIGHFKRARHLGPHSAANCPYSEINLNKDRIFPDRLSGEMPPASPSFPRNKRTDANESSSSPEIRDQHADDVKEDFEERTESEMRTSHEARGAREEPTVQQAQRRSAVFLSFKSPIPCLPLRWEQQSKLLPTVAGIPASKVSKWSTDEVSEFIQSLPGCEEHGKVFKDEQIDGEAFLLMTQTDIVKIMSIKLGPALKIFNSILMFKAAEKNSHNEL

Chain of MBT domain-containing protein 1 (Q05BQ5 whole entry, the tested form may be a part): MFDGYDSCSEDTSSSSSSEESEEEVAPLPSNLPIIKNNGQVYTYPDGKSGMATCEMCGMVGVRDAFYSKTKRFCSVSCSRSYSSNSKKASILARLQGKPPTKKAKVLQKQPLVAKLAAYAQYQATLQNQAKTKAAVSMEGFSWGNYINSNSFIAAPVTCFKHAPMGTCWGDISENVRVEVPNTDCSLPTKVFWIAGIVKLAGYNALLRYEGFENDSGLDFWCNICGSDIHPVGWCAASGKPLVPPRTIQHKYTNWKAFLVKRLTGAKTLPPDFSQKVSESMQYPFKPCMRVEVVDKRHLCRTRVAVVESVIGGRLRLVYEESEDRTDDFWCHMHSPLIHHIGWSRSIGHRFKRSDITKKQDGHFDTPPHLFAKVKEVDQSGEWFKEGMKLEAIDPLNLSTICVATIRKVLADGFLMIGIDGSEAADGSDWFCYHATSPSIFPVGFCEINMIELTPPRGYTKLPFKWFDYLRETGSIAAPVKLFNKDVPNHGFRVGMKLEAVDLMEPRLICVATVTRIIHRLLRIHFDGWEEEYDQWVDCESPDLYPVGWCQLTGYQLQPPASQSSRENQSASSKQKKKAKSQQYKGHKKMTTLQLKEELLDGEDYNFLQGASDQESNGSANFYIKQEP
Chain of PHD finger protein 13 (Q86YI8 whole entry, the tested form may be a part): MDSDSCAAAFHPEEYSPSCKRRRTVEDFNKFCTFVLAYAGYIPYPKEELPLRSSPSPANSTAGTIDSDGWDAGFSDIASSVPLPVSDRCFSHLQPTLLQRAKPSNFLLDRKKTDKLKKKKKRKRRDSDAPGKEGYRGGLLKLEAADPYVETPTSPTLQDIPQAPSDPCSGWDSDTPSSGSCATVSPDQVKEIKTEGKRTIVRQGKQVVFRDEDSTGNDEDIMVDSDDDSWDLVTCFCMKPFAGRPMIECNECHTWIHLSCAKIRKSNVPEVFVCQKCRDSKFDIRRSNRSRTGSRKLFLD

Row | Structure (SMILES) | IC50 [1] | IC50 [2] | IC50 [3] | IC50 [4] | IC50 ([5]; read-out: IC50) [µM] | IC50 [6] [µM] | IC50 ([2]; read-out: IC50) [µM] | IC50 [5]
1 | O=C(c1cncc(Br)c1)N1CCC(N2CCCC2)CC1 | Not Active | Not Active | Not Active | Not Active | 69 | 35 |  | 
2 | O=C(NCCCCCN1CCCC1)c1cncc(Br)c1 | Not Active |  | Not Active | Not Active |  | 28 | 48 | Not Active
